Screening results from PubChem.
An excerpt weighted towards active compounds, which were near 2.9% of everything screened.
RanGTP-Impb inh: disruptors of Ran-importin-beta complex formation – biochemical, FRET, CFP-Ran, YFP-importin-beta, homogeneous, primary screen. cell-free CFP-Ran/YFP-importin-beta FRET ratio. inhibition, % (concentration not given with the values). 300,000 compounds, 1.1% hits;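 active means more than half of the replicate wells show a fall in the fluorescence ratio signal beyond about 16%, limit read from the data, passing the limit was not always enough; inconclusive means exactly half of the replicate wells pass the set limit; inactive means fewer than half of replicates pass the limit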;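 further: 0% = DMSO wells and 100% = Ran loaded with GDP instead of GTP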
KLK7 zymogen act: activates the human kallikrein-7 zymogen; P49862; purified proKLK7, EDANS-DABCYL substrate fluorescence; 100% is mature enzyme control, 0% vehicle; activation, % at 7 µM; 370,000 compounds, 0.9% hits;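 active means activation above the mean of all tested compounds plus 3 SD, computed per campaign excluding outliers beyond control limits, cut at about 13% in these data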
Runt-SMMHC FRET: blocks binding of human RUNX1 Runt domain to CBFb-SMMHC. AID 1434. 220,000 compounds, 0.74% hits. inhibition, % at 20 µM. Cerulean-Runt/Venus-CBFb-SMMHC FRET ratio 530/480, 1 h. Q01196+Q13951;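 active means mean inhibition across duplicate retests at 20 µM reaching about 50%, limit read from the data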;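 further: 0% = DMSO wells and 100% = wells with excess untagged CBFb-SMMHC; inhibitors lower the FRET ratio by blocking Runt binding to CBFb-SMMHC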
Wee1 stabilizer: inhibitors of human Wee1 degradation; P30291; HeLa Luc-Wee1K328M stability, luciferase luminescence; 100% = proteasome inhibitor MG132 effect; reporter increase, % at 5 µM; 220,000 compounds, 1.2% hits;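 active means activation above the mean of all tested compounds plus 3 SD, set per screening run, cut at about 8.8% in these data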;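 further: cells exposed to compound for 20 h before luminescence read; 0% = DMSO alone and 100% = MG132 at 30 µM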
Target sequence (P30291 whole entry K328M): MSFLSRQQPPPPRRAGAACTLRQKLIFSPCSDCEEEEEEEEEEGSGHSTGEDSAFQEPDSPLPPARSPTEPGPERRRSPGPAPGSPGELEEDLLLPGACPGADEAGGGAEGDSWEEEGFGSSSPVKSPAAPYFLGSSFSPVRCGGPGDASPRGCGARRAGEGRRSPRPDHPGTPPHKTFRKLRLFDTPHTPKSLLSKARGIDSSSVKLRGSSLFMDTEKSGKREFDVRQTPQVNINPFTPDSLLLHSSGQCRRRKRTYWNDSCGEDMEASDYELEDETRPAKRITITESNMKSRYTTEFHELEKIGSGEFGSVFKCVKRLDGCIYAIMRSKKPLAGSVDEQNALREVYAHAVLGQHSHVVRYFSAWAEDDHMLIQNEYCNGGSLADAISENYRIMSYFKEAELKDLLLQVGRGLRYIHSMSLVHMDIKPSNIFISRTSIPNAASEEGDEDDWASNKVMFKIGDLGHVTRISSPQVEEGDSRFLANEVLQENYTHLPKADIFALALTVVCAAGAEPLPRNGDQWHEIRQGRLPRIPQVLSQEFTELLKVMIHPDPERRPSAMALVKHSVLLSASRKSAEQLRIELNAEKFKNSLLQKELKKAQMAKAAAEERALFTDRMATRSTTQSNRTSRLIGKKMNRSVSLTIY
Runt-CBFb FRET: blocks binding of human RUNX1 Runt domain to CBFb | Cerulean-Runt/Venus-CBFb FRET ratio 530/480, 1 h | inhibition, % at 20 µM | 220,000 compounds, 0.46% hits;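 active means inhibition over about 50% at 20 µM in the single-dose screen, limit read from the data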;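 further: 0% = DMSO wells and 100% = excess unlabeled CBFb competitor control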
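Measured by: fluorescence energy transfer, 422 nm excitation, 530/480 nm emission; test system: Cerulean-tagged RUNX1 Runt domain (FRET donor) fusion protein; buffer or medium: Tris pH 7.5 buffer with BSA; compound: one dose, 20 µM compound, 1% DMSO; times: two 1 h room-temperature incubations shielded from light; benchmarks: unlabeled CBFb 5 µM, positive control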
AI-2 QS mod: Vibrio harveyi AI-2 quorum sensing modulation | 300,000 compounds, 0.4% hits | activity change, % at 7.5 µM | Vibrio harveyi JMH597 AI-2 luminescence/OD600 ratio, 9 h; active compounds read low; strain lacks LuxN and CqsS sensors; 0 = neutral-control median; in the data active means activity change below about -75%, passing the limit was not always enough; inconclusive means no clear call, values can overlap the other calls;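 further: luminescence divided by OD600 gain over 9 h not by final OD600 alone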
Wee1 stab conf: confirmation of human Wee1 degradation inhibitors. shares compounds with Wee1 stabilizer. HeLa Luc-Wee1K328M degradation, luminescence; vehicle 0%, proteasome-blocked wells 100%. activation, % at 5 µM. 1,100 compounds, 4% hits; in the data active means activation above about 8.9%
* hit, by the source's call; ? = inconclusive; . = not tested or not shown.

SMILES	RanGTP-Impb inh	KLK7 zymogen act	Runt-SMMHC FRET	Wee1 stabilizer	Runt-CBFb FRET	AI-2 QS mod	others
COc1ccccc1/C=N/n1c(N)c(C(=O)NC2CCCCC2)c2nc3ccccc3nc21	.	-1	-4	-1	-1	.
CCCCOc1ccc(-c2nnn(C(C)C(=O)OCC)n2)cc1 (configuration not stated)	91*	0	-5	-2	-6	18
COC(=O)[C@]12C[C@H](CC(=O)NCc3cccc(C(F)(F)F)c3)C(=O)N(Cc3cccc4ccccc34)C1=C[C@H](C(C)(C)C)O[C@@H]2C	.	-1	.	.	.	.
COC(=O)C1C(O)=C(C=NCc2ccccc2)C(=O)CC1(C)C (configuration not stated)	-3	0	-6	-2	.	-25
O=C(OCc1cn(Cc2ccccc2F)nn1)N1CCCC1	.	1	.	.	.	.
COc1ccc2c(=O)c(-c3ccc(OC)c(OC)c3)coc2c1	12	0	-6	8	2	13
O=C(C1=NN[C@@H]2C(=O)N(Cc3ccccc3)C(=O)[C@H]12)c1ccc(F)cc1	-5	1	-2	11*	0	25	Wee1 stab conf=-3
Cc1cc(/C=N/NC(=O)Cn2c3ccccc3c(=O)c3ccccc32)c(C)n1-c1ccc(Cl)cc1	.	-1	.	1	101*	55
CC(=O)C1=C(O)C(=O)N(c2cccc(Br)c2)C1c1ccccc1Cl (configuration not stated)	5	1	.	.	.	.
CCN(/C=N/c1sc2c(c1C#N)CCCCC2)CC	-3	-1	2	13*	.	-8	Wee1 stab conf=4
COc1ccc(N2CC(C(=O)Nc3nnc(SCC(=O)Nc4ccc(NC(C)=O)cc4)s3)CC2=O)cc1 (configuration not stated)	.	1	.	.	.	.
N#C/C(=C\c1ccc(OC(F)F)cc1)C(=O)N1CCCCC1	2	0	2	15*	1	12	Wee1 stab conf=0
COC(=O)CC1C(=O)NCCN1C(=O)CSc1nc2ccccc2o1 (configuration not stated)	0	0	-1	12*	1	-2	Wee1 stab conf=-1
O=C(Nc1ccc(N2CCN(C(=O)c3ccccc3)CC2)c(Cl)c1)c1ccc(Br)o1	-1	1	0	0	0	6
Cc1ccc(Nc2[nH]c(=O)c3ccccc3c2C(=O)c2ccccc2)cc1	27*	.	.	.	.	24
COc1ccc(-c2c(C(F)(F)F)oc3c(CN4CCN(C)CC4)c(O)ccc3c2=O)cc1	2	10	-3	2	0	8
Cc1ccc(F)c(NC(=O)c2ccc(Cn3cc(Cl)cn3)cc2)c1	3	0	-3	12*	1	10	Wee1 stab conf=1
CC(C)(CO)NCC(=O)Nc1cc(C(F)(F)F)cc(NC(=O)CNC(C)(C)CO)c1Cl	2	0	4	-1	-1	30
CN1CCN(NC(=O)c2ccc(Br)c(S(=O)(=O)N3CCOCC3)c2)CC1	5	-1	-6	-2	1	12
COc1cc(C2=NOC(C(=O)NCc3cccs3)C2)cc(OC)c1OC (configuration not stated)	-4	0	2	11*	2	18	Wee1 stab conf=15*
c1ccc2[nH]c(NN=C3CCCCCC3)nc2c1	5	-1	5	17*	5	23	Wee1 stab conf=3
CCC(=O)Nc1cc(C(=O)O)ccc1S(=O)(=O)c1ccc(C)cc1	-1	-1	2	-2	1	6
C=CCNC(=S)NNc1nc(Nc2ccccc2)nc(N2CCCCC2)n1	0	-1	0	11*	-2	6	Wee1 stab conf=1
COc1ccc2[nH]c(=O)c(CN(C(=O)C3CCCO3)c3ccc(C)c(C)c3)cc2c1 (configuration not stated)	-1	0	-6	9.4*	-1	0
CC(=O)NC1=NN(C(C)=O)C(c2ccc(C(C)C)cc2)S1 (configuration not stated)	5	0	1	24*	0	14	Wee1 stab conf=1
SMILES	RanGTP-Impb inh	KLK7 zymogen act	Runt-SMMHC FRET	Wee1 stabilizer	Runt-CBFb FRET	AI-2 QS mod	others
CC(C)C(NS(=O)(=O)c1cccc2nsnc12)C(=O)N1CCCCC1 (configuration not stated)	-32	0	.	.	.	3
CNC(=S)NNC(=O)Cc1ccccc1	4	0	4	-1	1	4
O=C(O)CCC(=O)N1N=C(c2ccccc2)CC1c1ccc2nccnc2c1 (configuration not stated)	-3	0	1	13*	1	3	Wee1 stab conf=0
O=C(NNc1cc(N2CCCC2)nc(N2CCCC2)n1)c1ccc([N+](=O)[O-])cc1	-1	-1	.	-3	.	28
COc1ccc(CNCc2cccc(Oc3ccccc3)c2)cc1	-2	0	-4	2	-2	-14
CC(C)(C)n1nc2c(c1NC(=O)C1CC(=O)N(c3ccc(Cl)cc3)C1)CS(=O)(=O)C2 (configuration not stated)	1	0	.	.	.	7
Cc1ccc(Cn2c(=N)c(C(=O)NCC3CCCO3)cc3c(=O)n4cccc(C)c4nc32)cc1 (configuration not stated)	-3	2	.	.	.	19
CCn1c(SCC(=O)N/N=C(/C)c2ccncc2)nc2ccccc21	6	0	-4	15*	2	-4	Wee1 stab conf=6
COc1ccc(/C=N/NC(=O)c2ccc3ccccc3c2)cc1OS(=O)(=O)c1ccc(NC(C)=O)cc1	1	-25	-5	14*	.	22	Wee1 stab conf=13*
COc1cc(CNCCCCO)ccc1OCc1ccccc1F	-1	0	1	12*	1	13	Wee1 stab conf=-2
O=C(CSc1nnc(-c2ccc(Cl)cc2)n1-c1ccccc1)N/N=C/c1ccccc1C(=O)O	1	0	0	-2	-4	40
Cc1nn(CC(=O)Nc2nnc(CC(=O)N3CCCC3)s2)c(=O)c2ccccc12	2	0	-3	-2	0	5
CCN1CCN(c2ccc([N+](=O)[O-])cc2S(=O)(=O)N2CCOCC2)CC1	0	0	3	11*	-1	11	Wee1 stab conf=4
CCOc1ccc(-n2c(C)nc3cc(C(=O)NCc4ccco4)ccc32)cc1	1	1	0	9.5*	4	11
COc1cc(C2CC(=O)C3=C(C2)Nc2ncnn2C3c2cccs2)cc(OC)c1OC (configuration not stated)	4	-17	32	-1	26	13
NNC(=O)CN1C(c2ccccc2Br)=Nc2ccc(Br)cc2C1c1ccccc1 (configuration not stated)	4	-1	-1	11*	-5	16	Wee1 stab conf=-1
Cc1cc2oc(=O)c3c(c2cc1OC(=O)c1ccco1)CCCC3	-3	1	-4	-3	-1	12
N#CCCN(Cc1ccccc1)C(=O)c1nccnc1C(=O)O	1	0	.	.	.	-5
CC1CCCCN1C(=O)CSc1nnc(-c2cccs2)o1 (configuration not stated)	-1	0	.	.	.	9
COc1ccccc1-c1nnc(SCC(=O)N2CCOCC2)o1	1	0	2	11*	-2	20	Wee1 stab conf=3
O=C(Nc1ccc(N2CCOCC2)cc1)c1ccc2nc(-c3ccco3)c(-c3ccco3)nc2c1	?	-1	-27	-5	10	56
